In the library only some 3.5% were active in any assay of this set; here they are far more common.
MEKK2 WT-MEK5: raises or lowers MEK5 binding to wildtype human MEKK2 PB1 domain | Q9Y2U5 | 290,000 compounds, 1.1% hits | bead flow cytometry, Alexa488-MEK5 binding to MEKK2 WT; actives lie on both sides | AID 1531 | binding response (% of control), % at 10 µM; in the data active means binding response below about 67% or above about 130%
ABCB1 inh: human ABCB1 inhibition, ABCG2 as counter-screen | AID 1326 | P08183 | inhibition, % at 6.6 µM | CCRF-Adr cells, JC-1 efflux, flow cytometry | 190,000 compounds, 0.067% hits; in the data active means inhibition above about 40%;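 further: higher value means more JC-1 retained so stronger ABCB1 efflux block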
Target sequence (P08183 whole entry, looked up): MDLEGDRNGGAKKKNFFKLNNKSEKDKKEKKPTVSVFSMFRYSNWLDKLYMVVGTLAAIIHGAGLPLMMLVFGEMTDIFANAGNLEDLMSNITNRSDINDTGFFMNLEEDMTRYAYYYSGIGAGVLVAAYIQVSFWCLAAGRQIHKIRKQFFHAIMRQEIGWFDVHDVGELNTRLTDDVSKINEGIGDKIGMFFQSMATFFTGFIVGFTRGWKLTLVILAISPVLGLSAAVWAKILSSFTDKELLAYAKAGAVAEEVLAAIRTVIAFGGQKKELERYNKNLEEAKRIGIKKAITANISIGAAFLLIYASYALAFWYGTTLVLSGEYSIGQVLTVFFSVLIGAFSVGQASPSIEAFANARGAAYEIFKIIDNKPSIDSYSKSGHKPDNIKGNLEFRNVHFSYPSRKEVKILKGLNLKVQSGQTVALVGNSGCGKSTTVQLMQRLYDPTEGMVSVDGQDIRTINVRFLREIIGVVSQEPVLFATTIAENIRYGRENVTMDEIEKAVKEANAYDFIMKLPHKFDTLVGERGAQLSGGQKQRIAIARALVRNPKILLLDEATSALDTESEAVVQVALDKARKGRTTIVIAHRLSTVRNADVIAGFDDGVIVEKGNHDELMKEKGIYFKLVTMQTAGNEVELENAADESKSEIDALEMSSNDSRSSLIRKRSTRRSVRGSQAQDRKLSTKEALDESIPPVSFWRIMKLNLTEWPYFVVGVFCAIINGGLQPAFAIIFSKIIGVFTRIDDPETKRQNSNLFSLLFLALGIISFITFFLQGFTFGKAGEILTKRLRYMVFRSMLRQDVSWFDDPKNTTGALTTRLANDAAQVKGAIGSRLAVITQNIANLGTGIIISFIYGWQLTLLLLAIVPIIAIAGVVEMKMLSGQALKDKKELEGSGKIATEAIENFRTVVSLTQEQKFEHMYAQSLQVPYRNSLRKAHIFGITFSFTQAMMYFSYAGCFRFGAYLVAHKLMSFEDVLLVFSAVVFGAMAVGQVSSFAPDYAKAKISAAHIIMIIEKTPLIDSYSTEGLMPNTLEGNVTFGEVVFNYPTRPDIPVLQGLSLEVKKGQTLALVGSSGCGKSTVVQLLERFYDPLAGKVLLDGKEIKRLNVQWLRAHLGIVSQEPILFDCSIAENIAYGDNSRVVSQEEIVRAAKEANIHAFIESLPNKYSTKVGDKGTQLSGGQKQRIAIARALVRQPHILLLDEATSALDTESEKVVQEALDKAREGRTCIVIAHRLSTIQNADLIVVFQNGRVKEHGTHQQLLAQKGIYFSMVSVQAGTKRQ
ABCG2 inh: inhibitors of human ABCG2 transporter, ABCB1 counter-screen. Q9UNQ0. IgMXP3 cells, JC-1 efflux, flow cytometry. inhibition, % at 6.6 µM. 190,000 compounds, 0.1% hits;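 active means inhibition above 80%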
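System: two drug-resistant human cell lines, ABCG2 and ABCB1; controls: nicardipine high and DMSO low controls; times: 10 min exposure at 25 °C with rotation, no wash; detection: flow cytometry of retained JC-1 fluorescence; read-out basis: percent efflux inhibition, scaled nicardipine 100% to DMSO 0%; doses: one concentration, 6.6 µM final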
MEKK2mut PB1 HTS: signal of MEK5 binding to mutant human MEKK2 PB1 domain | bead flow cytometry, Alexa488-MEK5 binding to MEKK2 mutant | percent response, % at 10 µM | 290,000 compounds, 0.35% hits | AID 1530; in the data active means percent response above about 24%, passing the limit was not always enough
WT yeast gro inh: growth inhibition of WT yeast, mitochondrial fusion screen. mitochondrial fusion phenotypic screen, WT strain. inhibition, % at 10 µM. 190,000 compounds, 2.1% hits; in the data active means inhibition above about 58%; tested in S. cerevisiae
MEKK3 PB1 HTS: modulators (inhibitors or enhancers) of MEK5 binding to human MEKK3 PB1 domain; Q99759; bead-based flow cytometry, Alexa488-MEK5 binding to MEKK3; actives lie on both sides; 0 = blocked by unlabeled MEK5, 100 = vehicle; binding response (% of control), % at 10 µM; 290,000 compounds, 1.4% hits;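 active means binding response more than 3 SD above or below the average of its plate-row segment, actives on both sides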;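 further: Alexa488 bead fluorescence after subtracting the streptavidin-only scavenger bead signal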
Hits are given with their value; 0 = inactive; - = not tested or not shown; [ ] = another dose, or the depositor's remark.

SMILES	MEKK2 WT-MEK5	ABCB1 inh	ABCG2 inh	MEKK2mut PB1 HTS	WT yeast gro inh	MEKK3 PB1 HTS
COc1cc(CNn2c(C)n[nH]c2=S)cc(Cl)c1OCc1ccc(F)cc1	0	0	0	0	71	0
COC(=O)c1c(NC(=O)c2ccco2)sc2c1CC(C)(C)NC2(C)C	0	-	-	0	-	0
COc1cccc(CN2CCC(C(=O)Nc3ccc(-c4cccc(C)c4)cc3)CC2)c1O	0	-	-	0	-	0
Cc1cc(C)n(-c2nc3sc4c(c3c(=O)[nH]2)CCCC4)n1	-	0	0	-	73	-
CC(=O)Nc1ccc(NC(=O)c2c([N+](=O)[O-])c(C(C)(C)C)nn2C)cc1	0	-	-	0	-	0
Cc1ccc(C(=O)c2cc([N+](=O)[O-])ccc2N2CCOCC2)cc1C	0	0	0	0	0	144
O=C(Cn1nc(-c2ccccc2Cl)ccc1=O)Nc1ccccc1-c1ccccc1	0	0	0	0	67.2	0
Cn1c(=O)c2[nH]c(COc3ccc(C(C)(C)C)cc3)nc2n(C)c1=O	0	-	-	0	-	0
c1ccc(Nc2cccc(Nc3ccccc3)c2)cc1	0	0	0	0	70.9	0
O=C(CCc1ccccc1)Nc1nnc(-c2ccc3c(c2)OCCO3)o1	0	0	0	0	0	0
Cc1ccc(C(=O)N2c3ccccc3N(Cc3ccccc3)C(=O)C2(C)C)cc1	0	0	0	0	85	0
CCOC(=O)C1=C(CS(=O)(=O)c2ccc(F)c(C)c2)NC(=O)NC1c1ccc(O)c(O)c1 (configuration not stated)	0	0	0	0	0	0
O=C(/C(=C/O)N=Nc1ccccc1)c1ccc(Cl)cc1	0	0	0	0	68	0
O=C(Cc1ccc(Cl)cc1)Nc1ccccc1Sc1ccccc1	0	0	0	0	0	0
COc1ccc2[nH]cc(/C=C/c3cc[n+](C)cc3)c2c1	0	-	-	0	-	0
CC1CCCCN1S(=O)(=O)c1ccc(C(=O)N(CCCN(C)C)c2nc3ccc(Br)cc3s2)cc1 (configuration not stated)	258.0	-	-	76.0	-	0
Oc1nc(Nc2cccc(Cl)c2)sc1/C=C1\C=Nc2ccccc21	0	0	0	0	79	0
CCc1ccc(C(O)(c2ccccc2OC)C(CN2CCOCC2)c2ccccc2)cc1 (configuration not stated)	0	0	0	0	77	0
O=C(O)c1ccc(-c2nc(-c3ccccc3)c(-c3cccs3)[nH]2)cc1	0	-	-	0	-	0
COc1ccccc1NC(=O)c1ccc(NC(=O)CSc2nnnn2C)cc1	0	0	0	0	0	0
COc1c(OC)c(O)c2c(=O)cc(-c3c(O)cccc3O)oc2c1OC	0	0	0	0	0	0
O=C(N/C(=C/c1ccccc1Cl)C(=O)N1CCCCC1)c1ccco1	0	-	-	0	-	0
COc1cc(C(=O)Nc2ccc3c(c2)CCN3C(C)=O)cc(OC)c1OC	173	0	0	0	0	0
O=C(c1ccc(CSc2ccc(Cl)cc2)cc1)N1CCCC1	0	0	0	0	0	0
CC1CN(C(=O)N(C)C)CCN1C(=O)N(C)C (configuration not stated)	0	0	0	0	65.7	0
SMILES	MEKK2 WT-MEK5	ABCB1 inh	ABCG2 inh	MEKK2mut PB1 HTS	WT yeast gro inh	MEKK3 PB1 HTS
Cc1nn(C)cc1NC(=O)CC12CC3CC(CC(C3)C1)C2	0	0	0	0	0	141
Cc1nnc(N2CCOCC2)c2nn(-c3cccc(Cl)c3)c(C)c12	0	0	0	85	0	0
COCCN(C(=S)Nc1cc(C)cc(C)c1)C(C)c1ccco1 (configuration not stated)	0	0	0	0	61	0
CCOC(=O)c1c(C)[nH]c(N=Nc2cccc(C)c2)c1C	0	0	0	0	73	0
CC(=O)Oc1cc2c(cc1Cl)C1(CC(c3ccccc3Cl)O2)CC(C)(C)NC(=S)N1 (configuration not stated)	0	0	0	0	63	0
CN1C(=O)C2(c3ccccc31)C1CCCC=C1C(C#N)=C(N)C2(C#N)C#N (configuration not stated)	0	0	0	0	0	0
CC(=O)c1cc(C)ccc1OC(=O)c1ccco1	0	0	0	0	0	0
CCOCCCNC(=O)/C(C#N)=C/c1ccc([N+](=O)[O-])o1	0	0	0	0	91.3	0
Cc1ccc(Cc2c(C)nc3nc(SCC(=O)NCCCN4CCCC4)nn3c2C)cc1	147.0	-	-	0	-	0
C=CCn1cc(/C=C/c2cc[n+](C)cc2)c2ccccc21	0	-	-	0	-	0
O=C(COC(=O)c1ccc2[nH]c3c(c2c1)CCCC3)Nc1ccccc1Cl	0	0	0	0	0	0
COC(=O)CNC(c1ccccc1)c1cc(Cl)ccc1NC(=O)c1cccc(Cl)c1 (configuration not stated)	0	0	0	0	58	0
COc1ccc(OC)c(-c2c3cc(O)c(=O)cc-3oc3cc(O)c(O)cc23)c1	0	0	0	0	58.3	0
Cc1ccc(C(=O)CSc2ncnc3ccccc23)o1	0	0	0	0	0	0
COC(=O)c1ccc(-c2ccco2)n1Cc1cccc(C)c1	0	0	0	0	64	0
CCN(c1ccccc1)S(=O)(=O)c1ccc(C(=O)N(CCCN(C)C)c2nc3cc4c(cc3s2)OCO4)cc1	158	-	-	25	-	0
CC1CCN(c2nc(Cl)nc(Nc3ccc([N+](=O)[O-])cc3)n2)CC1	0	0	0	0	78.2	0
O=c1[nH]c(-c2ccccn2)nc2sc(-c3ccccc3)cc12	-	0	0	-	76	-
CCOc1cccc2sc(N(CCCN(C)C)C(=O)c3ccc(S(=O)(=O)N4CCCCCC4)cc3)nc12	149.0	-	-	0	-	0
Fc1ccc(N2CCN(c3nc(CN4CCOCC4)nc4scc(-c5ccccc5)c34)CC2)cc1	0	0	0	0	78	0
CN(CC(=O)O/N=C(\N)c1ccc([N+](=O)[O-])cc1)S(=O)(=O)c1ccccc1	0	0	-	0	0	0
O=Nc1c(O)n(Cc2cccc(Cl)c2)c2ccccc12	0	0	0	0	67	0
COc1ccc(C(=O)C[n+]2cn(C(F)F)c3ccccc32)c(F)c1	0	0	0	0	70	0
O=C(CNC(=S)N(Cc1ccccc1)Cc1ccccc1F)NCCc1ccccc1	0	0	0	0	64	0
OCCC1CN(Cc2cccn2-c2ccccn2)CCN1Cc1ccccc1 (configuration not stated)	0	0	0	0	0	0
SMILES	MEKK2 WT-MEK5	ABCB1 inh	ABCG2 inh	MEKK2mut PB1 HTS	WT yeast gro inh	MEKK3 PB1 HTS
CC(C)N(CCNC(=O)C1CCCN(c2ncnc3c2nc2n3CCCCC2)C1)Cc1ccccc1 (configuration not stated)	0	-	-	0	-	0
CC(C)(C)c1ccc(S(=O)(=O)N2CCC(NC(=O)c3ccco3)CC2)cc1	0	-	-	0	-	0
O=C(O)c1cc(C(=O)O)cc(-c2ccc(/C=c3/sc4nc5ccccc5n4c3=O)o2)c1	61.0[inhibitor]	0	0	0	0	71.0[inhibitor]
COc1ccc2c(ccc[n+]2CC(=O)c2ccccc2)c1	0	-	-	0	-	0
COCCOC(=O)/C(=C/c1ccc(OC(=O)c2ccccc2)cc1)C(C)=O	4.0	0	0	0	0	0
CSc1nc(NC(C)=O)nc(C)c1Cl	-	0	0	-	0	-
COc1cc2c(cc1OC)C(=O)CC(C)S2 (configuration not stated)	0	0	0	0	0	0

Source: PubChem
